Reference: ChEMBL document CHEMBL4425110, “ICI 56,780 Optimization: Structure-Activity Relationship Studies of 7-(2-Phenoxyethoxy)-4(1H)-quinolones with Antimalarial Activity” (J Med Chem, 2016)

Assays:
J774 = assay: Cytotoxicity against mouse J774 cells; format: cell-based
Plasmodium falciparum [1] = assay: Resistance index, ratio of EC50 for Plasmodium falciparum TM90-C2B to EC50 for Plasmodium falciparum W2; format: functional
Plasmodium berghei = assay: Antimalarial activity against Plasmodium berghei; format: functional, organism-based
Method in brief: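 In vitro liver-stage (exoerythrocytic) assay against P. berghei; the value is the EC50 (nM).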

Plasmodium falciparum [2] = assay: Antimalarial activity against Plasmodium falciparum TM90-C2B; format: functional, organism-based
[3] = Liver blood index, ratio of EC50 for Plasmodium falciparum W2 to EC50 for Plasmodium berghei; format: functional
Method in brief: (§1)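 Liver-stage EC50 measured in vitro against P. berghei. Liver blood index is the blood-stage EC50 divided by the P. berghei EC50, using either W2 or TM90-C2B as the blood-stage strain.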

Plasmodium falciparum [4] = assay: Antimalarial activity against Plasmodium falciparum W2; format: functional, organism-based
[5] = Liver blood index, ratio of EC50 for Plasmodium falciparum TM90-C2B to EC50 for Plasmodium berghei; format: functional; method in brief: as §1

SMILES | EC50 (J774) [µM] | Ratio EC50 (Plasmodium falciparum [1]) | EC50 (Plasmodium berghei) [nM] | EC50 (Plasmodium falciparum [2]) [nM] | Ratio EC50 [3] | EC50 (Plasmodium falciparum [4]) [nM] | Ratio EC50 [5]
CCCCc1cc2c(=O)c(I)c[nH]c2cc1OCCOc1ccccc1 | > 10 | 4.91 | 2.55 | 6.04 | 0.482 | 1.23 | 2.37
COC(=O)c1c[nH]c2cc(OCCOc3ccccc3)ccc2c1=O | > 20 | 26.3 | 0.286 | 73.6 | 9.79 | 2.8 | 257
CCc1cc2c(=O)c(C(=O)OC)c[nH]c2cc1OCCOc1ccccc1 | > 20 | 142 | 0.737 | 65.3 | 0.626 | 0.461 | 88.6
COC(=O)c1c[nH]c2ccc(Oc3ccccc3)cc2c1=O | > 20 | 18.5 | – | 7060 | – | 381 | –
CCCCc1cc2c(=O)c(C(=O)N(C)C)c[nH]c2cc1OCCOc1ccccc1 | 15.3 | >108 | 122 | > 6120 | 0.46 | 56.7 | > 27.7
CCCCc1cc2c(=O)c(C(=O)O)c[nH]c2cc1OCCOc1ccccc1 | > 20 | 17.3 | 0.267 | 1110 | 240 | 64 | 4160
COC(=O)c1c[nH]c2ccc(OC)cc2c1=O | 6.18 | >22.2 | 79.6 | > 10700 | 6.05 | 482 | –
COC(=O)c1c[nH]c2ccc(-c3ccccc3)cc2c1=O | > 20 | 3.44 | > 179 | 7180 | – | 2090 | –
CCCCc1ccc2[nH]ccc(=O)c2c1 | > 20 | >35.2 | 395 | > 12400 | 0.89 | 352 | –
COC(=O)c1c[nH]c2ccc(Cl)cc2c1=O | > 20 | 134 | 46.6 | 82200 | 13.2 | 614 | 1760
CCCCc1cc2c(=O)c(C#N)c[nH]c2cc1OCCOc1ccccc1 | > 20 | 32.6 | 6.09 | 3170 | 15.7 | 97.2 | 521
COC(=O)c1c[nH]c2cc(-c3ccccc3)ccc2c1=O | > 20 | 4.41 | – | 11300 | – | 2560 | –
CCOc1ccc2[nH]cc(C(=O)OC)c(=O)c2c1 | > 20 | >34.6 | – | > 10100 | – | 292 | –
O=c1cc[nH]c2cc(OCCOc3ccccc3)ccc12 | > 20 | 1.29 | > 354 | 7680 | – | 5960 | –
CCCCc1cc2c(=O)c(C(=O)NC)c[nH]c2cc1OCCOc1ccccc1 | > 20 | 299 | 2.87 | 3980 | 4.63 | 13.3 | 1390
COC(=O)c1c[nH]c2cc(OCCOc3ccccc3)c(Br)cc2c1=O | > 20 | 189.5 | 0.336 | 847 | 13.3 | 4.47 | 2520
COC(=O)c1c[nH]c2ccc(Oc3ccc(F)cc3)cc2c1=O | > 20 | 48.8 | – | 5710 | – | 117 | –
COC(=O)c1c[nH]c2cc(F)ccc2c1=O | > 20 | 15.1 | > 100 | 395 | – | 26.2 | –

SMILES | EC50 (J774) [µM] | Ratio EC50 (Plasmodium falciparum [1]) | EC50 (Plasmodium berghei) [nM] | EC50 (Plasmodium falciparum [2]) [nM] | Ratio EC50 [3] | EC50 (Plasmodium falciparum [4]) [nM] | Ratio EC50 [5]
CCCCc1cc2c(=O)cc[nH]c2cc1OCCOc1ccccc1 | > 20 | 1.31 | 5.82 | 430 | 56.4 | 328 | 73.9
CCCCCc1cc2c(=O)c(C(=O)OC)c[nH]c2cc1OCCOc1ccccc1 | > 20 | 375 | < 0.56 | 68.7 | – | 0.183 | –
COC(=O)c1c[nH]c2cc(Cl)ccc2c1=O | > 20 | 2.46 | – | 5800 | – | 2360 | –
CCCCc1cc2c(=O)c(C(=O)NC(C)C)c[nH]c2cc1OCCOc1ccccc1 | > 20 | 1.54 | – | 5140 | – | 3340 | –
COC(=O)c1c[nH]c2ccc(C(C)C)cc2c1=O | > 20 | >28.8 | – | > 10200 | – | 354 | –
COC(=O)c1c[nH]c2cc(OCc3ccccc3)ccc2c1=O | 18.9 | 4.42 | – | 8080 | – | 1830 | –
CCCCc1cc2c(=O)c(C(=O)NCC)c[nH]c2cc1OCCOc1ccccc1 | > 20 | >29.7 | – | > 6120 | – | 206 | –
COC(=O)c1c[nH]c2ccccc2c1=O | > 20 | 33 | 3.65 | 6590 | 54.8 | 200 | 1810
CCCCc1cc2c(=O)c(C(C)=O)c[nH]c2cc1OCCOc1ccccc1 | – | 39.1 | – | 378 | – | 9.67 | –
COC(=O)c1c[nH]c2cc(OCCOc3ccccc3)c(OC)cc2c1=O | > 20 | 1.6 | 17.5 | 11.1 | 0.396 | 6.93 | 0.634
CCCCc1cc2c(=O)c(Br)c[nH]c2cc1OCCOc1ccccc1 | 8.07 | 10.5 | 18.7 | 48.7 | 0.248 | 4.64 | 2.6
COC(=O)c1c[nH]c2cc(OCCOc3ccccc3)c(C)cc2c1=O | > 20 | 248 | 152 | 499 | 0.013 | 2.01 | 3.28
CCCCc1cc2c(=O)c(Cl)c(C)[nH]c2cc1OCCOc1ccccc1 | > 10 | 9.79 | 11.2 | 67.7 | 0.616 | 6.92 | 6.03
CCCc1cc2c(=O)c(C(=O)OC)c[nH]c2cc1OCCOc1ccccc1 | > 20 | 270 | < 0.06 | 42.4 | – | 0.157 | –
CCCCc1ccc2[nH]cc(C(=O)OC)c(=O)c2c1 | > 20 | 141 | 0.819 | 222 | 1.93 | 1.58 | 271
CCCCc1cc2c(=O)c(C(=O)OCC)c[nH]c2cc1OCCOc1ccccc1 | > 20 | 699 | 0.007 | 100 | 19.6 | 0.143 | 14300
CCc1ccc2[nH]cc(C(=O)OC)c(=O)c2c1 | > 20 | >74.5 | – | > 10800 | – | 145 | –
